Results reported in ChEMBL document CHEMBL4219023, “Synthesis and biological activity of novel tert-amylphenoxyalkyl (homo)piperidine derivatives as histamine H3R ligands” (Bioorg Med Chem, 2017).
Activity calls are given as the source filed them. The rule behind the calls is not given here.

Assays:
Mus musculus [1] = test: Anticonvulsant activity in CF-1 albino mouse assessed as protection against maximal electroshock-induced seizures at 100 mg/kg, ip after 4 hrs; type: functional, organism-based
In short: (§1)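 Male CF-1 albino mice received compound i.p. as a suspension in 0.5% methylcellulose (30, 100 or 300 mg/kg). Maximal electroshock seizure test read 0.5 h and 4 h after dosing. Result given as animals protected/animals tested.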

Mus musculus [2] = test: Neurotoxicity in CF-1 albino mouse assessed as death at 100 mg/kg, ip after 4 hrs by rotarod test; type: toxicity, organism-based; conditions: in vivo
In short: (§2)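 Anticonvulsant Screening Program (NINDS) Phase 1 neurotoxicity screen in male albino CF-1 mice. Compounds were given i.p. as suspensions in 0.5% methylcellulose at 30, 100 and/or 300 mg/kg, and animals were observed 0.5 h and 4 h after dosing. The rotarod test was scored as number of animals showing toxicity over number tested, with the kind of toxicity recorded: inability to grasp rotorod, death, diarrhea, continuous seizure activity, loss of righting reflex, myoclonic jerks or tremors.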

Mus musculus [3] = test: Anticonvulsant activity in CF-1 albino mouse assessed as protection against maximal electroshock-induced seizures at 30 mg/kg, ip after 0.5 hrs; type: functional, organism-based; in short: as §1
Mus musculus [4] = test: Neurotoxicity in CF-1 albino mouse assessed as death at 300 mg/kg, ip after 0.5 hrs by rotarod test; conditions: in vivo
Mus musculus [5] = test: Anticonvulsant activity in CF-1 albino mouse assessed as protection against subcutaneous pentetrazole-induced seizures at 30 mg/kg, ip after 0.5 hrs; type: functional, organism-based
Mus musculus [6] = test: Neurotoxicity in CF-1 albino mouse assessed as unable to grasp at 100 mg/kg, ip after 0.5 hrs by rotarod test; type: toxicity, organism-based; conditions: in vivo; in short: as §2
Mus musculus [7] = test: Anticonvulsant activity in CF-1 albino mouse assessed as protection against subcutaneous pentetrazole-induced seizures at 300 mg/kg, ip after 0.5 hrs; type: functional, organism-based
Mus musculus [8] = test: Anticonvulsant activity in CF-1 albino mouse assessed as protection against subcutaneous pentetrazole-induced seizures at 100 mg/kg, ip after 0.5 hrs; type: functional, organism-based
Mus musculus [9] = test: Anticonvulsant activity in CF-1 albino mouse assessed as protection against subcutaneous pentetrazole-induced seizures at 100 mg/kg, ip after 4 hrs; type: functional, organism-based
Mus musculus [10] = test: Neurotoxicity in CF-1 albino mouse assessed as death at 300 mg/kg, ip after 4 hrs by rotarod test; type: toxicity, organism-based; conditions: in vivo; in short: as §2
Mus musculus [11] = test: Anticonvulsant activity in CF-1 albino mouse assessed as protection against subcutaneous pentetrazole-induced seizures at 30 mg/kg, ip after 4 hrs; type: functional, organism-based
Histamine H3 receptor [12] = target: T1, Histamine H3 receptor (Homo sapiens, UniProt Q9Y5N1); test: Displacement of [125I]Iodoproxyfan from recombinant human histamine H3 receptor expressed in CHOK1 cell membranes after 90 mins
T1 sequence (Q9Y5N1 whole entry): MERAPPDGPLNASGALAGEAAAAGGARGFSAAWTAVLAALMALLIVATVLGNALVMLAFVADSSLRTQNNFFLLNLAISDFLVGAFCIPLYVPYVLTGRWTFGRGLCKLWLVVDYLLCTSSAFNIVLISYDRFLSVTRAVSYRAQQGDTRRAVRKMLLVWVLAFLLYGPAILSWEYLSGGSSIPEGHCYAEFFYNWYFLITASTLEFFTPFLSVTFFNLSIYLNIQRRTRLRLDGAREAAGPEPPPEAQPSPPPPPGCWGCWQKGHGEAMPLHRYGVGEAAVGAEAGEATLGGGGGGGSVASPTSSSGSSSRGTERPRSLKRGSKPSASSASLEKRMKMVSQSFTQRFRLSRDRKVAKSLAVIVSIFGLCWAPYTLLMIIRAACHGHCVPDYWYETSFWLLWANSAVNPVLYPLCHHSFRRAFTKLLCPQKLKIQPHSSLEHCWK
In short: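 Membranes of CHO-K1 cells expressing hH3R were incubated 90 min at 25 °C, shaken at 250 rpm, with [125I]iodoproxyfan (16–50 pM) and test compound. Nonspecific binding was defined with 1 μM imetit. Separation by filtration on PEI-treated GF/B filters. Ki obtained from IC50 by Cheng-Prusoff.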

Mus musculus [13] = test: Neurotoxicity in CF-1 albino mouse at 100 mg/kg, ip after 0.5 hrs by rotarod test; type: toxicity, organism-based; conditions: in vivo; in short: as §2
Mus musculus [14] = test: Anticonvulsant activity in CF-1 albino mouse assessed as protection against maximal electroshock-induced seizures at 30 mg/kg, ip after 4 hrs; type: functional, organism-based; in short: as §1
Mus musculus [15] = test: Anticonvulsant activity in CF-1 albino mouse assessed as protection against maximal electroshock-induced seizures at 300 mg/kg, ip after 0.5 hrs; type: functional, organism-based; in short: as §1
Mus musculus [16] = test: Anticonvulsant activity in CF-1 albino mouse assessed as protection against subcutaneous pentetrazole-induced seizures at 300 mg/kg, ip after 4 hrs; type: functional, organism-based
Mus musculus [17] = test: Neurotoxicity in CF-1 albino mouse at 100 mg/kg, ip after 4 hrs by rotarod test; type: toxicity, organism-based; conditions: in vivo
In short: (§3)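 Male CF-1 mice were dosed i.p. with compound suspended in 0.5% methylcellulose (30, 100 or 300 mg/kg). Neurotoxicity was scored by rotarod 0.5 h and 4 h after dosing, as animals showing toxicity/animals tested. Type of toxicity was noted, e.g. inability to grasp the rod, tremors, death.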

Mus musculus [18] = test: Neurotoxicity in CF-1 albino mouse at 300 mg/kg, ip after 4 hrs by rotarod test; type: toxicity, organism-based; conditions: in vivo; in short: as §2
[19] = Lipophilicity of compound by RP-TLC analysis; type: physicochemical; conditions: methanol:acetic acid:water
In short: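 Reversed-phase TLC on RP-18 plates with methanol:acetic acid:water mobile phase (acid constant at 10%, methanol 85–55% in 5% steps). Spots visualised with iodine. RM values were derived from Rf and extrapolated to zero methanol to give RM0.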

Mus musculus [20] = test: Neurotoxicity in CF-1 albino mouse at 30 mg/kg, ip after 4 hrs by rotarod test; type: toxicity, organism-based; conditions: in vivo; in short: as §3
Mus musculus [21] = test: Anticonvulsant activity in CF-1 albino mouse assessed as protection against maximal electroshock-induced seizures at 100 mg/kg, ip after 0.5 hrs; type: functional, organism-based; in short: as §1
Mus musculus [22] = test: […] in po dosed mouse brain assessed as activation in HA release measured after 90 mins; type: functional; conditions: 1.5 h
Mus musculus [23] = test: Neurotoxicity in CF-1 albino mouse assessed as death at 300 mg/kg, ip after 0.5 hrs by rotarod test; type: toxicity, organism-based; conditions: in vivo; in short: as §2
Histamine H3 receptor [24] = target: T1, Histamine H3 receptor; test: Displacement of [3H]Nalpha-Methylhistamine from recombinant human histamine H3 receptor expressed in HEK293 cell membranes after 90 mins by liquid scintillation counting analysis
Mus musculus [25] = test: Neurotoxicity in CF-1 albino mouse assessed as diarrhea at 100 mg/kg, ip after 0.5 hrs by rotarod test; type: toxicity, organism-based; conditions: in vivo; in short: as §2
Mus musculus [26] = test: Neurotoxicity in CF-1 albino mouse assessed as diarrhea at 300 mg/kg, ip after 0.5 hrs by rotarod test; type: toxicity, organism-based; conditions: in vivo; in short: as §2
[27] = Safety index, ratio of compound IC50 to doxorubicin IC50 for HEK293 cells after 48 hrs by EZ4U non-radioactive cell proliferation assay; type: ADME, cell-based; conditions: human, read-out: Ratio IC50
[28] = Drug metabolism in pooled human liver microsomes assessed as 2-(4-(5-(azepan-1-yl)pentyloxy)phenyl)propan-1-ol metabolite formation at 50 uM after 2 hrs in presence of NADPH by LC/MS analysis; type: ADME, microsome
In short: (§4)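 Pooled human liver microsomes (1 mg/ml) in 0.1 M Tris-HCl pH 7.4 with compound at 50 μM. After 5 min preincubation at 37 °C, reaction was started with NADPH regeneration system and run 2 h at 37 °C. Stopped with cold methanol and centrifuged. Supernatant analysed by UPLC-ESI tandem quadrupole MS.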

HEK293 = test: Cytotoxicity against HEK293 cells assessed as reduction in cell viability after 48 hrs by EZ4U Non-radioactive cell proliferation assay; type: cell-based; conditions: Homo sapiens, HEK293, 48 h
In short: (§5)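 IMR-32 cells (2×10^4/well) or HEK-293 cells (1.5×10^4/well) in DMEM with 10% FBS were preincubated 24 h at 37 °C, 5% CO2. Compounds from 25 mM DMSO stocks were added at final 0.01–250 μM, with DMSO ≤1%. After 48 h, EZ4U label was added for 5 h and absorbance read at 492 nm.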

IMR-32 = test: Cytotoxicity against human IMR32 cells assessed as reduction in cell viability after 48 hrs by EZ4U Non-radioactive cell proliferation assay; type: cell-based; conditions: IMR-32, 48 h; in short: as §5
[29] = Safety index, ratio of compound IC50 to doxorubicin IC50 for human IMR32 cells after 48 hrs by EZ4U Non-radioactive cell proliferation assay; type: ADME, cell-based; conditions: IMR-32 cells, read-out: Ratio IC50
CYP3A4 = CYP3A4 (Homo sapiens, UniProt P08684); test: Activation of recombinant human CYP3A4 using Luciferin-BE as substrate at 25 uM in presence of NADPH by P450-Glo luminescence assay relative to control; type: ADME; conditions: recombinant human CYP3A4, probe Luciferin-PPXE, in the assay text read “Luciferin-PPXE” for “Luciferin-BE”, read-out: Activity
Chain of CYP3A4 (P08684 whole entry): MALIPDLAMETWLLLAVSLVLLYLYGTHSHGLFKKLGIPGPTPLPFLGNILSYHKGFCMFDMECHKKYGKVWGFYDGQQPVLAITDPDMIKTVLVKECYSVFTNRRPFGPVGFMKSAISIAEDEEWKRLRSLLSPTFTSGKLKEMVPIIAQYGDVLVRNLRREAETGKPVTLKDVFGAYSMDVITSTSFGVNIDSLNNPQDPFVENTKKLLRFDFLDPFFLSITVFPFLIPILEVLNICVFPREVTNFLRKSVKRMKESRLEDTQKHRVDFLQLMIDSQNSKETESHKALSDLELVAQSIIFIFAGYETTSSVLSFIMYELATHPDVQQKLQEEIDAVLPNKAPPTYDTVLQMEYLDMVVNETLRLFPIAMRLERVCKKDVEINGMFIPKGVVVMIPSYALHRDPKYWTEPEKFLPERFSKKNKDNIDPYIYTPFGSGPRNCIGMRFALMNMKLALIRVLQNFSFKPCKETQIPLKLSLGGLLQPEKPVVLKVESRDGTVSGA
In short: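 Recombinant human CYP3A4 P450-Glo luminescence assay: enzyme converts luciferin substrate to D-luciferin, then firefly luciferase is added and light output read as a measure of CYP3A4 activity. Final ligand concentrations 0.025–25 μM.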

Mus musculus [30] = test: Neurotoxicity in CF-1 albino mouse at 30 mg/kg, ip after 0.5 hrs by rotarod test; type: toxicity, organism-based; conditions: in vivo; in short: as §3
Mus musculus [31] = test: Neurotoxicity in CF-1 albino mouse assessed as unable to grasp at 30 mg/kg, ip after 0.5 hrs by rotarod test; type: toxicity, organism-based; conditions: in vivo, 100 mg/kg, in the assay text read “100 mg/kg” for “30 mg/kg”; in short: as §3
Mus musculus [32] = test: Neurotoxicity in CF-1 albino mouse assessed as continuous seizure activity at 100 mg/kg, ip after 0.5 hrs by rotarod test; type: toxicity, organism-based; conditions: in vivo; in short: as §2
Mus musculus [33] = test: Neurotoxicity in CF-1 albino mouse assessed as tremor at 30 mg/kg, ip after 0.5 hrs by rotarod test; type: toxicity, organism-based; conditions: in vivo, 100 mg/kg, in the assay text read “100 mg/kg” for “30 mg/kg”; in short: as §3
Mus musculus [34] = test: Neurotoxicity in CF-1 albino mouse assessed as continuous seizure activity at 300 mg/kg, ip after 0.5 hrs by rotarod test; type: toxicity, organism-based; conditions: in vivo; in short: as §2
[35] = Drug level in pooled human liver microsomes treated with 50 uM 1-(5-(4-(tert-Pentyl)phenoxy)pentyl)azepane hydrogen oxalate after 2 hrs in presence of NADPH by LC/MS analysis; type: ADME, microsome; in short: as §4

Structure (SMILES)	Activity (Mus musculus [1])	Activity (Mus musculus [3])	Activity (Mus musculus [4])	Activity (Mus musculus [5])	Activity (Mus musculus [8])	Activity (Mus musculus [9])	Activity (Mus musculus [11])	Ki (Histamine H3 receptor [12])	Activity (Mus musculus [14])	Activity (Mus musculus [15])	Rm [19]	Activity (Mus musculus [20])	Activity (Mus musculus [21])	further results
CCC(C)(C)c1ccc(OCCCCCCCCN2CCC(C)CC2)cc1.O=C(O)C(=O)O	Active	Active	Toxic	inactive	inactive	inactive	inactive	308 nM	inactive	Active	–	–	–	Activity (Mus musculus [2]): Toxic; Activity (Mus musculus [6]): Toxic; Activity (Mus musculus [7]): inactive; Activity (Mus musculus [10]): Toxic; Activity (Mus musculus [13]): Toxic; Activity (Mus musculus [16]): inactive
CCC(C)(C)c1ccc(OCCCCCCCN2CCCCC2)cc1.O=C(O)C(=O)O	inactive	inactive	Toxic	inactive	inactive	inactive	inactive	55 nM	inactive	Active	2.624	Non-Toxic	Active	Activity (Mus musculus [17]): Non-Toxic; Activity (Mus musculus [18]): Non-Toxic; Activity (Mus musculus [6]): Toxic
Clc1ccc(CCCOCCCN2CCCCC2)cc1 [PITOLISANT]	–	–	–	–	–	–	–	–	–	–	–	–	–	ED50 (Mus musculus [22]): 1.5 mg/kg
CCC(C)(C)c1ccc(OCCCCN2CCCCCC2)cc1.O=C(O)C(=O)O	Active	inactive	Toxic	–	–	–	–	–	inactive	–	2.292	Non-Toxic	Active	Activity (Mus musculus [23]): Toxic; Ki (Histamine H3 receptor [24]): 68 nM; Activity (Mus musculus [25]): Toxic; Activity (Mus musculus [26]): Toxic
CCC(C)(C)c1ccc(OCCCCCN2CCCCCC2)cc1.O=C(O)C(=O)O	–	Active	–	inactive	inactive	inactive	inactive	21.4 nM	inactive	–	2.389	Non-Toxic	Active	selectivity ratio at 48 h [27]: 50 to 90; Drug metabolism [28]: Metabolite_Detected; IC50 (HEK293): 39400 nM; IC50 (IMR-32): 12300 nM; selectivity ratio at 48 h [29]: > 1000; activity at 25 µM (CYP3A4): 76%; Activity (Mus musculus [30]): Non-Toxic
CCC(C)(C)c1ccc(OCCCCCCN2CCCCCC2)cc1.O=C(O)C(=O)O	inactive	inactive	Toxic	inactive	inactive	inactive	inactive	41.2 nM	inactive	–	2.567	Non-Toxic	Active	Activity (Mus musculus [31]): Toxic
CCC(C)(C)c1ccc(OCCCCCCN2CCCC(C)C2)cc1.O=C(O)C(=O)O (centres undefined)	Active	Active	Toxic	inactive	inactive	inactive	inactive	33.8 nM	inactive	Active	2.521	Non-Toxic	Active	Activity (Mus musculus [32]): Toxic; Activity (Mus musculus [33]): Toxic
CCC(C)(C)c1ccc(OCCCCN2CCC(C)CC2)cc1.O=C(O)C(=O)O	inactive	Active	Toxic	inactive	Active	–	inactive	–	inactive	–	–	Non-Toxic	Active	Activity (Mus musculus [23]): Toxic; Activity (Mus musculus [7]): Active; Ki (Histamine H3 receptor [24]): 238 nM; Activity (Mus musculus [34]): Toxic; Activity (Mus musculus [26]): Toxic
CC(CO)c1ccc(OCCCCCN2CCCCCC2)cc1 (centres undefined)	–	–	–	–	–	–	–	–	–	–	–	–	–	Drug uptake [35]: Active
